Tests used:
[1] = Cytotoxicity against bovine MDBK cells assessed as decrease in cell viability after 72 hrs by MTT assay; type: cell-based, Bos taurus; conditions: cattle
Outline: (§1)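 Uninfected MDBK (6×10^5 cells/mL, 10% horse serum) or BHK (1×10^6 cells/mL, 10% FBS) cells in MEM-Earle with serial compound dilutions at 37 °C, 5% CO2, run in parallel with the antiviral assays. Viability read by MTT after 72 h. CC50 by linear regression; mean of three determinations.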

Enterovirus C = assay: Antiviral activity against Enterovirus C Sabin […] infected in African green monkey Vero 76 cells assessed as protection against virus-induced cytopathic effect after 2 days by crystal violet staining-based plaque reduction assay; type: functional, organism-based; conditions: Vero 76, 48 h
[2] = system: Vesicular stomatitis Indiana virus; assay: Antiviral activity against Vesicular stomatitis virus Indiana ATCC VR 158 infected in African green monkey Vero 76 cells assessed as protection against virus-induced cytopathic effect after 2 days by crystal violet staining-based plaque reduction assay; type: functional, organism-based; conditions: ATCC VR 158, Vero 76, 48 h
[3] = Cytotoxicity against human MT4 cells assessed as decrease in cell viability after 96 hrs by MTT assay; type: cell-based
Outline: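 Exponentially growing MT-4 cells seeded at 1×10^5 cells/mL in RPMI-1640 with 10% FBS and incubated with serial compound dilutions at 37 °C, 5% CO2. Viability read by MTT after 96 h. CC50 by linear regression versus untreated controls.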

[4] = Cytotoxicity against African green monkey Vero 76 cells assessed as decrease in cell viability after 48 to 96 hrs by MTT assay; type: cell-based; conditions: chlorocebus sabaeus
Outline: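 Vero 76 cells seeded at 5×10^5 cells/mL in D-MEM with 10% FBS and incubated with serial compound dilutions at 37 °C, 5% CO2. Viability read by MTT after 48–96 h. CC50 by linear regression versus untreated controls.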

Yellow fever virus [5] = assay: Potency index, ratio of azauridine EC50 to compound EC50 for Yellow fever virus 17D vaccine (Stamaril Pasteur J07B01); type: functional
dengue virus type 2 = assay: Antiviral activity against Dengue virus type 2 clinical isolate infected in golden hamster BHK21 cells assessed as protection against virus-induced cytopathic effect after 3 to 4 days by MTT assay; type: functional, organism-based; conditions: BHK-21
Outline: (§2)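 BHK-21 cells (MDBK for BVDV) seeded at 5×10^4 (BHK) or 3×10^4 (MDBK) cells/well and grown overnight to confluence. Infected at m.o.i. 0.01 in maintenance MEM-Earle with 0.5% inactivated FBS. Serial compound dilutions added 2 h later (final 100, 20, 4, 0.8 µM; DMSO ≤0.1%). Viability read by MTT after 3–4 days at 37 °C. EC50 obtained by linear regression against untreated controls; mean of three determinations.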

Yellow fever virus [6] = assay: Antiviral activity against Yellow fever virus 17D vaccine (Stamaril Pasteur J07B01) infected in golden hamster BHK21 cells assessed as protection against virus-induced cytopathic effect after 3 to 4 days by MTT assay; type: functional, organism-based; conditions: BHK-21; outline: as §2
[7] = Antiviral activity against Human enterovirus B Faulkner ATCC VR 185 infected in African green monkey Vero 76 cells assessed as protection against virus-induced cytopathic effect after 3 days by crystal violet staining-based plaque reduction assay; type: functional, cell-based; conditions: Faulkner ATCC VR 185, Vero 76, 72 h
[8] = system: Human immunodeficiency virus 1; assay: Antiviral activity against HIV1 3B infected in human MT4 cells assessed as protection against virus-induced cytopathic effect after 4 days by MTT assay; type: functional, organism-based; conditions: Human immunodeficiency virus 1, 3B, MT4, 96 h
Outline: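 MT-4 cells (1×10^4/well) in RPMI with serial compound dilutions, infected with 100 CCID50 HIV-1 (m.o.i. 0.01). Viability read by MTT after 4 days at 37 °C. EC50 for 50% protection from cytopathicity obtained by linear regression versus untreated controls; mean of three determinations.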

Human alphaherpesvirus 1 = assay: Antiviral activity against Human herpesvirus 1 KOS ATCC VR 1493 infected in African green monkey Vero 76 cells assessed as protection against virus-induced cytopathic effect after 3 days by crystal violet staining-based plaque reduction assay; type: functional, organism-based; conditions: Human alphaherpesvirus 1, KOS, Vero 76, 72 h
[9] = Selectivity index, ratio of CC50 for golden hamster BHK21 cells to EC50 for Yellow fever virus 17D; type: toxicity; conditions: read-out: Ratio CC50/EC50
Outline: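 Selectivity index calculated as BHK-21 CC50 divided by YFV EC50, both from MTT assays.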

Vaccinia virus = assay: Antiviral activity against Vaccinia virus Lister ATCC VR 1549 infected in African green monkey Vero 76 cells assessed as protection against virus-induced cytopathic effect after 3 days by crystal violet staining-based plaque reduction assay; type: functional, organism-based; conditions: Orthopoxvirus vaccinia, ATCC VR 1549, Vero 76, 72 h
[10] = Cytotoxicity against golden hamster BHK21 cells assessed as decrease in cell viability after 72 hrs by MTT assay; type: cell-based, Mesocricetus auratus, BHK-21; outline: as §1
[11] = system: Bovine viral diarrhea virus 1; assay: Antiviral activity against Bovine viral diarrhea virus NADL ATCC VR 534 infected in bovine MDBK cells assessed as protection against virus-induced cytopathic effect after 3 to 4 days by MTT assay; type: functional, organism-based, Bovine viral diarrhea virus 1-NADL; conditions: Bovine viral diarrhea virus isolates and strains, ATCC VR 534, MDBK; outline: as §2
Human orthopneumovirus = assay: Antiviral activity against Human respiratory syncytial virus A2 ATCC VR 1540 infected in African green monkey Vero 76 cells assessed as protection against virus-induced cytopathic effect after 5 days by crystal violet staining-based plaque reduction assay; type: functional, organism-based; conditions: ATCC VR 1540, Vero 76, 120 h
[12] = system: Mammalian orthoreovirus 1; assay: Antiviral activity against Reovirus 1 infected in golden hamster BHK21 cells assessed as protection against virus-induced cytopathic effect after 3 to 4 days by MTT assay; type: functional, organism-based; conditions: Mammalian orthoreovirus 1, BHK-21; outline: as §2
West Nile virus = assay: Antiviral activity against West Nile virus clinical isolate infected in golden hamster BHK21 cells assessed as protection against virus-induced cytopathic effect after 3 to 4 days by MTT assay; type: functional, organism-based; conditions: BHK-21; outline: as §2

Row | Structure (SMILES) | CC50 at 72 h [1] [µM] | EC50 (Enterovirus C) [µM] | EC50 [2] [µM] | CC50 at 96 h [3] [µM] | CC50 [4] [µM] | Ratio EC50 (Yellow fever virus [5]) | EC50 (dengue virus type 2) [µM] | EC50 (Yellow fever virus [6]) [nM] | EC50 [7] [µM] | EC50 [8] [µM] | EC50 (Human alphaherpesvirus 1) [µM] | selectivity ratio [9] | EC50 (Vaccinia virus) [µM] | CC50 at 72 h [10] [µM] | EC50 [11] [µM] | EC50 (Human orthopneumovirus) [µM] | EC50 [12] [µM] | EC50 (West Nile virus) [µM]
1 | NS(=O)(=O)c1ccc(N2N=C(c3ccc(OCc4ccccc4)cc3)CC2c2ccc(F)cc2)cc1 (stereo not given) | > 100 | > 90 | > 90 | > 100 | 90 | 10 | > 60 | 1900 | > 90 | > 100 | > 90 | 31.6 | > 90 | 60 to 69 | > 100 | > 90 | > 69 | > 60
2 | Cc1ccccc1C1CC(c2ccccc2)=NN1c1ccc(S(N)(=O)=O)cc1 (stereo not given) | 18 | > 24 | > 24 | 43 | 24 | 10 | > 14 | 2200 | > 24 | > 43 | > 24 | 6.4 | > 24 | 14 | > 18 | > 24 | > 14 | > 14
3 | NS(=O)(=O)c1ccc(N2N=C(c3ccccc3)CC2c2ccccc2)cc1 (stereo not given) | 16 | > 22 | > 22 | 42 | 22 | 10 |  | > 15000 | > 22 | > 42 | > 22 |  | > 22 | 15 | > 16 | > 22 | > 15 | 
4 | NS(=O)(=O)c1ccc(N2N=C(c3ccccc3)CC2c2ccccc2F)cc1 (stereo not given) | 19 | > 28 | > 28 | 42 | 28 | 10 |  | > 21000 | > 28 | > 42 | > 28 |  | > 28 | 21 | > 19 | > 28 | > 21 | 
5 | COc1c(C)c2c(c(O)c1C/C=C(\C)CCC(=O)O)C(=O)OC2 [MYCOPHENOLIC ACID] |  |  |  |  | 9 |  |  |  |  |  |  |  |  |  |  |  |  | 
6 | Cc1cccc(C2CC(c3ccccc3)=NN2c2ccc(S(N)(=O)=O)cc2)c1 (stereo not given) | 23 | > 25 | > 25 | 37 | 25 | 10 |  | > 25000 | > 25 | > 37 | > 25 |  | > 25 | 25 | > 23 | > 25 | > 25 | 
7 | NS(=O)(=O)c1ccc(N2N=C(c3ccccc3)CC2c2cccc(Cl)c2)cc1 (stereo not given) | 2 | > 21 | > 21 | 41 | 21 | 10 | > 9 | 2500 | > 21 | 10 | > 21 | 3.6 | > 21 | 8 to 9 | > 2 | > 21 | > 8 | > 9
8 | NS(=O)(=O)c1ccc(N2N=C(c3ccccc3)CC2c2cccc(F)c2)cc1 (stereo not given) | 20 | > 24 | > 24 | 44 | 24 | 10 |  | ≥ 15000 | > 24 | 13 | > 24 |  | > 24 | 15 | > 20 | > 24 | > 15 | 
